# According to ChEMBL document CHEMBL1157789, “Design, synthesis and SAR of phenylamino-substituted 5,11-dihydro-dibenzo[a,d]cyclohepten-10-ones and 11H-dibenzo[b,f]oxepin-10-ones as p38 MAP kinase inhibitors” (Bioorg Med Chem Lett, 2010):
# Activity calls are given as the source filed them. The rule behind the calls is not given here.
# Legend:
# [1] = target: Aurora kinase B (Homo sapiens) (UniProt Q96GD4); assay: Inhibition of Aurora B at 10 uM
# [2] = Inhibition of p38 assessed as rate of ATF-2 phosphorylation by immunosorbent non-radioactive enzyme assay
# Method in brief: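 p38α MAP kinase ELISA-type (immunosorbent, non-radioactive) assay. Enzyme was incubated with ATP at 100 µM, ATF-2 as substrate, and test compound at 10^-5 to 10^-8 M. Activity was read as the rate of ATF-2 phosphorylation. SB203580 served as the reference inhibitor.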
# [3] = target: Hepatocyte growth factor receptor (Homo sapiens) (UniProt P08581); assay: Inhibition of MET at 10 uM
# [4] = target: Focal adhesion kinase 1 (Homo sapiens) (UniProt Q05397); assay: Inhibition of FAK at 10 uM
# [5] = target: Insulin-like growth factor 1 receptor (Homo sapiens) (UniProt P08069); assay: Inhibition of IGF1R at 10 uM
# Sequence of Insulin-like growth factor 1 receptor (Homo sapiens) (P08069 31-736 limits assumed): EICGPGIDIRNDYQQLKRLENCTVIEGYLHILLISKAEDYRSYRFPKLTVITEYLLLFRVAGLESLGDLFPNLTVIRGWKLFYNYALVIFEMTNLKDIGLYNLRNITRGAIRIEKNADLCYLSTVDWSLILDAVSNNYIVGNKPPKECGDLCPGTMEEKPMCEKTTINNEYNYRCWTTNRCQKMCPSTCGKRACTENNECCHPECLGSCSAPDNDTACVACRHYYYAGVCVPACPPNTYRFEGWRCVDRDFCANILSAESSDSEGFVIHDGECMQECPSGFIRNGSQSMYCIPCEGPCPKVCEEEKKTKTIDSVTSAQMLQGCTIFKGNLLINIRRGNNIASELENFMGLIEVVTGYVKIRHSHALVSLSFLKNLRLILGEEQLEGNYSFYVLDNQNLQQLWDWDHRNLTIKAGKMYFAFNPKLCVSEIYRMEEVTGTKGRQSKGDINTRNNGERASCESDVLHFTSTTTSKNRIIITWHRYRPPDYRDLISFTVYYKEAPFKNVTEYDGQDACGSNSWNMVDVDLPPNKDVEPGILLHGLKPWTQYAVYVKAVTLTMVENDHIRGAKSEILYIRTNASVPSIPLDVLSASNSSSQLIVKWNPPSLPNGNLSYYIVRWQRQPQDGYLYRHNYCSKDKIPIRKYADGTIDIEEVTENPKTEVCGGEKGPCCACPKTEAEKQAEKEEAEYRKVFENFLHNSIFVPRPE
# Sequence of Insulin-like growth factor 1 receptor (Homo sapiens) (P08069 741-1367 limits assumed): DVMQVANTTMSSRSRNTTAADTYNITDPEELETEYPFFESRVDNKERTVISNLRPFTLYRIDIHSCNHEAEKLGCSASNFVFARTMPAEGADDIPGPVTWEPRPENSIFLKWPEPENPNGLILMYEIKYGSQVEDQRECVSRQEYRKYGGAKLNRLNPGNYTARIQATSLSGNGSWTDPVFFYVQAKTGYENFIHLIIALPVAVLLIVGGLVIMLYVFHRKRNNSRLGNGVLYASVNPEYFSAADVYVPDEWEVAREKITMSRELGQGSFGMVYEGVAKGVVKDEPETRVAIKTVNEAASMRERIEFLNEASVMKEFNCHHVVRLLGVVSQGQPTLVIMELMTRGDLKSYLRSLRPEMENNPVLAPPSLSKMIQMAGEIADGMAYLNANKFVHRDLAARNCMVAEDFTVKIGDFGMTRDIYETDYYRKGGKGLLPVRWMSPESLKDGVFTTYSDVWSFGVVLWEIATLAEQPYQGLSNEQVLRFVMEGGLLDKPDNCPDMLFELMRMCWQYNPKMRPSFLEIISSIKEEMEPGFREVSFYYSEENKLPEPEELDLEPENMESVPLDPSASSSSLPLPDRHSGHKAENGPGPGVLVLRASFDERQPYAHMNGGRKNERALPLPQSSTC
# [6] = target: T1, Serine/threonine-protein kinase PLK4 (Homo sapiens) (UniProt O00444); assay: Inhibition of SAK at 10 uM
# T1 sequence (whole entry): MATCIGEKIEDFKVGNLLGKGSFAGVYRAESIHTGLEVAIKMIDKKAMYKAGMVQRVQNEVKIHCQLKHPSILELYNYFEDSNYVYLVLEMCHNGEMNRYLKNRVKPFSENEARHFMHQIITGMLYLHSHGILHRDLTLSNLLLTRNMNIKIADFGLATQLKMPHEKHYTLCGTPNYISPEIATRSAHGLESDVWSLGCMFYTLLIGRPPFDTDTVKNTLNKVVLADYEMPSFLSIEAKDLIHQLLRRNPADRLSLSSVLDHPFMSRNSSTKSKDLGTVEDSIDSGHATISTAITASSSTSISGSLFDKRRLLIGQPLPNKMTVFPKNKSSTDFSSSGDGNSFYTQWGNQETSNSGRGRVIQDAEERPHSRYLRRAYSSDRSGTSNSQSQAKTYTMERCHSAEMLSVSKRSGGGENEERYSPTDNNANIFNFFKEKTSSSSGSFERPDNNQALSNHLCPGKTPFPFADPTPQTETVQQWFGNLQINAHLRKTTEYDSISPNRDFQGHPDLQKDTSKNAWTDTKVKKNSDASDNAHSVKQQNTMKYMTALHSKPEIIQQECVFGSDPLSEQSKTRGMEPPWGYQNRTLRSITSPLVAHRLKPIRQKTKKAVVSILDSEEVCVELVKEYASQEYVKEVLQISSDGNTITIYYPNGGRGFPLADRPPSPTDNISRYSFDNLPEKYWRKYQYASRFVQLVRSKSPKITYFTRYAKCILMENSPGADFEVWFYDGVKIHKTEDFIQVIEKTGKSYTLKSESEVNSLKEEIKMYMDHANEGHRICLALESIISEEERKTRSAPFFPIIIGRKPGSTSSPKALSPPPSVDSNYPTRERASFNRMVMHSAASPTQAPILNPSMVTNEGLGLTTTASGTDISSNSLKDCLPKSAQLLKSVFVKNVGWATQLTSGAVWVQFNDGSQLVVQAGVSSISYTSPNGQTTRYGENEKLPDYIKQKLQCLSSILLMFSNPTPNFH
# [7] = system: Serine/threonine-protein kinase B-raf (Homo sapiens), P15056 [V600E]; assay: Inhibition of B-Raf V600E mutant at 10 uM
# Sequence of Serine/threonine-protein kinase B-raf (Homo sapiens), P15056 [V600E] (P15056 whole entry V600E): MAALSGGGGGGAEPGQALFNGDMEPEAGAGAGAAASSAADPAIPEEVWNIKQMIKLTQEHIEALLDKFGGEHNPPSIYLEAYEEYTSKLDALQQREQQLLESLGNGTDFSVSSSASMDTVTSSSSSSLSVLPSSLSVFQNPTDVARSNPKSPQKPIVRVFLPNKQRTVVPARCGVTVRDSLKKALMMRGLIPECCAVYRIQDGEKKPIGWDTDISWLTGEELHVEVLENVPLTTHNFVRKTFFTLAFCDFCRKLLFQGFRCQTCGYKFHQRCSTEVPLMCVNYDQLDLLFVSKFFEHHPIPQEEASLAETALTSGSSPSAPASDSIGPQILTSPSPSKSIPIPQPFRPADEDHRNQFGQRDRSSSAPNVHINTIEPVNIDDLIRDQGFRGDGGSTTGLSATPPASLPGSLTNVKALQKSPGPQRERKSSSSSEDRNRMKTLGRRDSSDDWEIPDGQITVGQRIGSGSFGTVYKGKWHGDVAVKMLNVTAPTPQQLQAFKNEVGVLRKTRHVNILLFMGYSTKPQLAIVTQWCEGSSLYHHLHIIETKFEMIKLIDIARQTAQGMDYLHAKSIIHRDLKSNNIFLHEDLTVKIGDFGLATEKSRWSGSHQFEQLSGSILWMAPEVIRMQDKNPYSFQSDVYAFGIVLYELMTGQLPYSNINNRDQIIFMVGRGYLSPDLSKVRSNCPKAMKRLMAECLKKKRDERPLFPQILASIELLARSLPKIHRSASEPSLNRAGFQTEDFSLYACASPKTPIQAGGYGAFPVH
# [8] = target: T2, NUAK family SNF1-like kinase 1 (Homo sapiens) (UniProt O60285); assay: Inhibition of ARK5 at 10 uM
# T2 sequence (whole entry): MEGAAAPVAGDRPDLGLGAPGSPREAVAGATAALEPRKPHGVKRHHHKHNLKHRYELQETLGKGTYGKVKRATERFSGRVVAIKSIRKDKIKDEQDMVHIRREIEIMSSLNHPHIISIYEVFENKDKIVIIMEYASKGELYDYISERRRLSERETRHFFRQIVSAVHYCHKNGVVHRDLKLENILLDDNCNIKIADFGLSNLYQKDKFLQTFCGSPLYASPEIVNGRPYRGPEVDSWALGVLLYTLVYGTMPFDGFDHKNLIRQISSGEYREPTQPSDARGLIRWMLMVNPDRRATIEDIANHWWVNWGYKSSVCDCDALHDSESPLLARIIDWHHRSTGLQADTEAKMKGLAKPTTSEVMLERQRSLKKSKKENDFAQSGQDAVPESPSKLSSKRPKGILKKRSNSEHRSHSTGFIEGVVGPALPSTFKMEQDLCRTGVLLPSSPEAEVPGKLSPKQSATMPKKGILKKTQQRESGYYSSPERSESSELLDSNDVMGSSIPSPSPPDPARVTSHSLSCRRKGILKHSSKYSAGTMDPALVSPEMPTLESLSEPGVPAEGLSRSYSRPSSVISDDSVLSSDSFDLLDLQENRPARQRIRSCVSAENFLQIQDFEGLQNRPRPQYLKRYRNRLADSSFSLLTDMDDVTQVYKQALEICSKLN
# [9] = target: Serine/threonine-protein kinase N1 (Homo sapiens) (UniProt Q16512); assay: Inhibition of PRK1 at 10 uM
# Sequence of Serine/threonine-protein kinase N1 (Homo sapiens) (Q16512 2-942 limits assumed): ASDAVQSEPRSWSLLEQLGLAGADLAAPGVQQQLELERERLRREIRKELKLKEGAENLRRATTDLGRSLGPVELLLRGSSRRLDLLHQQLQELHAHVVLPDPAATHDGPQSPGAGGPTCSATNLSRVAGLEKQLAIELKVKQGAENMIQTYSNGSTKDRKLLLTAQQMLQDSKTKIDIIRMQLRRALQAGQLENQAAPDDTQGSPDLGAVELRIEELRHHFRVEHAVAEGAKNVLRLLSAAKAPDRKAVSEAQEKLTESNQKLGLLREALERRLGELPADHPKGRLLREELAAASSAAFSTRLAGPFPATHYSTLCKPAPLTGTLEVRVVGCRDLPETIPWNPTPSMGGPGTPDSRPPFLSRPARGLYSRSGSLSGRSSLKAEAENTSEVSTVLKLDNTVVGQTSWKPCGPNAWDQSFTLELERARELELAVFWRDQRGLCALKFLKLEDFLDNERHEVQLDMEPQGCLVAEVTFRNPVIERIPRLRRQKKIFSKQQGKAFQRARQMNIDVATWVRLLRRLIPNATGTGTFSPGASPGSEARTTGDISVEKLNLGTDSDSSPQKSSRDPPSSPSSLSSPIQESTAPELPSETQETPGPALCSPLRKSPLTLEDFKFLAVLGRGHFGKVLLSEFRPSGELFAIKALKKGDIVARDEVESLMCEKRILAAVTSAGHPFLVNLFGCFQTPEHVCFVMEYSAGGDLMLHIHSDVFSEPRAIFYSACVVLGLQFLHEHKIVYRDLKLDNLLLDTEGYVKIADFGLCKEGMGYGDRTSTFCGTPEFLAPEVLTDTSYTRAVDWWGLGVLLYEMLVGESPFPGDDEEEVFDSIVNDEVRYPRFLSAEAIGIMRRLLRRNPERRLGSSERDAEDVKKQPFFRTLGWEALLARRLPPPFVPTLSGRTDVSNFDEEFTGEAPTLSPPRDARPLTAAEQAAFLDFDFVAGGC
# [10] = target: Vascular endothelial growth factor receptor 2 (Homo sapiens) (UniProt P35968); assay: Inhibition of VGFR2 at 10 uM
# Sequence of Vascular endothelial growth factor receptor 2 (Homo sapiens) (P35968 whole entry): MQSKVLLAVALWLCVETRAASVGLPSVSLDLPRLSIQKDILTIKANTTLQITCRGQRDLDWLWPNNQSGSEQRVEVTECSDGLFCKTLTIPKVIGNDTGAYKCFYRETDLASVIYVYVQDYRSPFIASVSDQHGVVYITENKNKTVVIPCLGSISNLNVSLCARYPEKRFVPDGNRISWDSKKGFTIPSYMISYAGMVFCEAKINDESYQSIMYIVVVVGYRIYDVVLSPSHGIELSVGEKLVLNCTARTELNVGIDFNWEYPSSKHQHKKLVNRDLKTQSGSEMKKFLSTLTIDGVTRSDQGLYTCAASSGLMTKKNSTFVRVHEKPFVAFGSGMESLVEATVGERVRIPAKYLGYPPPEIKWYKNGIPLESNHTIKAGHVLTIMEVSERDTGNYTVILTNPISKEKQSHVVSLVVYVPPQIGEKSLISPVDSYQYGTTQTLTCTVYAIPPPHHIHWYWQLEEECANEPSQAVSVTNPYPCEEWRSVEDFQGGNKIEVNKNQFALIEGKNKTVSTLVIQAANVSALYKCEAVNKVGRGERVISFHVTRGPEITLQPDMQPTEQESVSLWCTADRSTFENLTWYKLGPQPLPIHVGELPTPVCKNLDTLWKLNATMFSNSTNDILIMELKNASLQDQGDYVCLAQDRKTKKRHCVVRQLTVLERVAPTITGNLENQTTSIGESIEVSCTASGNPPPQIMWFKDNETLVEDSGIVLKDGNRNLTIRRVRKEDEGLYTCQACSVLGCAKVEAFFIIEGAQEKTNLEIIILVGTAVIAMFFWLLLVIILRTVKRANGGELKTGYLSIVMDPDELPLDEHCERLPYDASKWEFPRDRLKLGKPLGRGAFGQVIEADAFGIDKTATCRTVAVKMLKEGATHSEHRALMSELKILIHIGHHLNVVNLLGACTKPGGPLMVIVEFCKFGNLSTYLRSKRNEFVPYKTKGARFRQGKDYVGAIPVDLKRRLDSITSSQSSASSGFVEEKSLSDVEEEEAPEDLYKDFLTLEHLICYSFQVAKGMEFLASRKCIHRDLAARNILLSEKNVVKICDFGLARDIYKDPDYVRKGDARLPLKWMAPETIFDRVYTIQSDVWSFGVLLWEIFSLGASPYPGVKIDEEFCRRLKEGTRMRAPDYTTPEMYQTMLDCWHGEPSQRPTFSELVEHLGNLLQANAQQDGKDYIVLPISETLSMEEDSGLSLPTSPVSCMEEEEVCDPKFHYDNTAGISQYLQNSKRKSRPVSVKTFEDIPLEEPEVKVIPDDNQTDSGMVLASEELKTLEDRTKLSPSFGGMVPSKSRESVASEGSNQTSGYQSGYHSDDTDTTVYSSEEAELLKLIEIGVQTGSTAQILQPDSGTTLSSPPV
# [11] = target: BDNF/NT-3 growth factors receptor (Homo sapiens) (UniProt Q16620); assay: Inhibition of TRKB at 10 uM
# [12] = target: Insulin receptor (Homo sapiens) (UniProt P06213); assay: Inhibition of INSR at 10 uM
# [13] = target: RAC-alpha serine/threonine-protein kinase (Homo sapiens) (UniProt P31749); assay: Inhibition of AKT1 at 10 uM
# [14] = target: Proto-oncogene tyrosine-protein kinase Src (Homo sapiens) (UniProt P12931); assay: Inhibition of SRC at 10 uM
# [15] = target: Tyrosine-protein kinase receptor UFO (Homo sapiens) (UniProt P30530); assay: Inhibition of AXL at 10 uM
# [16] = target: Serine/threonine-protein kinase PLK1 (Homo sapiens) (UniProt P53350); assay: Inhibition of PLK1 at 10 uM
# [17] = target: Casein kinase II subunit alpha (Homo sapiens) (UniProt P68400); assay: Inhibition of CK2alpha1 at 10 uM
# Sequence of Casein kinase II subunit alpha (Homo sapiens) (P68400 whole entry, looked up): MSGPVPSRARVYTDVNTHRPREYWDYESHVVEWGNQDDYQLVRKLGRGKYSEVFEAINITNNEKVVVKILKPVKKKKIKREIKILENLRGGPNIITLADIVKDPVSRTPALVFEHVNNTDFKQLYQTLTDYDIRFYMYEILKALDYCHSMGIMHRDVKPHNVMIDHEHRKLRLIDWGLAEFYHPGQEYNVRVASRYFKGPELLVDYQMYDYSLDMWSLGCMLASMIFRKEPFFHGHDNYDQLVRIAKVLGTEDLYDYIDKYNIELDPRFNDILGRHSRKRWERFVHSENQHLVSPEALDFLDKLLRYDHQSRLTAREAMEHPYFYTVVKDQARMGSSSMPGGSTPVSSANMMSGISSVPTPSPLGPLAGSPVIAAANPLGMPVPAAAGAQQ
inhibition [1],IC50 [2] [µM],inhibition [3],inhibition [4],inhibition [5],inhibition [6],inhibition [7],inhibition [8],inhibition [9],inhibition [10],inhibition [11],inhibition [12],inhibition [13],inhibition [14],inhibition [15],inhibition [16],inhibition [17],Structure (SMILES)
inactive,0.99,inactive,inactive,inactive,inactive,inactive,inactive,inactive,inactive,inactive,inactive,inactive,inactive,inactive,inactive,inactive,Nc1ccccc1Nc1ccc2c(c1)Cc1ccccc1CC2=O
inactive,3.82,inactive,inactive,inactive,inactive,inactive,inactive,inactive,inactive,inactive,inactive,inactive,inactive,inactive,inactive,inactive,Nc1cc(F)ccc1Nc1ccc2c(c1)Cc1ccccc1C(=O)C2
,0.05,,,,,,,,,,,,,,,,Nc1ccccc1Nc1ccc2c(c1)CCc1ccccc1C2=O
inactive,2.1,inactive,inactive,inactive,inactive,inactive,inactive,inactive,inactive,inactive,inactive,inactive,inactive,inactive,inactive,inactive,Nc1ccccc1Nc1ccc2c(c1)CC(=O)c1ccccc1C2
inactive,1.93,inactive,inactive,inactive,inactive,inactive,inactive,inactive,inactive,inactive,inactive,inactive,inactive,inactive,inactive,inactive,Nc1ccccc1Nc1ccc2c(c1)Cc1ccccc1C(=O)C2
inactive,2.92,inactive,inactive,inactive,inactive,inactive,inactive,inactive,inactive,inactive,inactive,inactive,inactive,inactive,inactive,inactive,Nc1cc(F)ccc1Nc1ccc2c(c1)Oc1ccccc1NC2=O
inactive,1.72,inactive,inactive,inactive,inactive,inactive,inactive,inactive,inactive,inactive,inactive,inactive,inactive,inactive,inactive,inactive,Nc1cc(F)ccc1Nc1ccc2c(c1)Cc1ccccc1CC2=O
,2.92,,,,,,,,,,,,,,,,O=C1Cc2ccccc2Oc2cc(Nc3ccccc3)ccc21
inactive,2.7,inactive,inactive,inactive,inactive,inactive,inactive,inactive,inactive,inactive,inactive,inactive,inactive,inactive,inactive,inactive,Nc1ccccc1Nc1ccc2c(c1)Oc1ccccc1NC2=O
inactive,3.21,inactive,inactive,inactive,inactive,inactive,inactive,inactive,inactive,inactive,inactive,inactive,inactive,inactive,inactive,inactive,O=C1Cc2ccc(Nc3ccccc3)cc2Cc2ccccc21
inactive,1.51,inactive,inactive,inactive,inactive,inactive,inactive,inactive,inactive,inactive,inactive,inactive,inactive,inactive,inactive,inactive,O=C1Cc2ccccc2Cc2cc(Nc3ccc(F)cc3F)ccc21
,1.63,,,,,,,,,,,,,,,,Nc1cc(F)ccc1Nc1ccc2c(c1)Oc1ccccc1CC2=O
,1.2,,,,,,,,,,,,,,,,Nc1ccccc1Nc1ccc2c(c1)Oc1ccccc1CC2=O
